ChEMBL document CHEMBL1124747, “Properties of the nucleic acid photoaffinity labeling agent 3-azidoamsacrine” (J Med Chem, 1990)

Columns and labels:
[1] = test system: L5178Y; assay: Induction frequency for L5178Y cells was evaluated at dose 0.005 mg/mL in light condition (expt-II); format: functional, Mus musculus
Summary of the method: (§1)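 L5178Y suspension cells (3 × 10^6/mL, 5% CO2, 37 °C, shaking) exposed 20 h without activating enzyme; light arm irradiated 6.5 min (Hg lamp, <340 nm filtered). Cells washed, grown 24 h more and kept at 3 × 10^5/mL. Viability from 200 cells in soft agar; TFT (0.1 mg/mL) resistant colonies from 10^6 cells in triplicate dishes, counted at 10 days.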

[2] = test system: L5178Y; assay: Relative toxicity against mammalian L5178Y cells at dose 0.005 mg/mL in dark condition (expt-II); format: functional, Mus musculus
Summary of the method: (§2)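 L5178Y mouse cells in suspension, 3 × 10^6 cells/mL, were exposed for 20 h at 37 °C in a shaker at 150 rpm under 5% CO2, without an activating enzyme. Light arms were irradiated for 6.5 min with a medium-pressure Hg lamp filtered to remove light below 340 nm; dark arms were not. Toxicity was taken as the Coulter-counted density of treated cells versus solvent control.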

[3] = test system: L5178Y; assay: Relative mutation induction for L5178Y cells was evaluated at dose 0.005 mg/mL in light condition (expt-II); format: functional, Mus musculus; summary of the method: as §1
[4] = test system: L5178Y; assay: Mutation frequency for L5178Y cells was evaluated at dose 0.005 mg/mL in dark condition (expt-II); format: functional, Mus musculus; summary of the method: as §1
[5] = test system: L5178Y; assay: Mutation frequency for L5178Y cells was evaluated at dose 0.005 mg/mL in light condition (expt-II); format: functional, Mus musculus; summary of the method: as §1
[6] = Half-life was evaluated in water in the presence of light; format: ADME
[7] = Ability to block cleavage of G/GNCC site in Restriction endonuclease Sau961 with the test compound/DNA ratio 1(no. of sites=15); - = no activation
Summary of the method: (§3)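 pBR322 plasmid mixed with drug at 0.015, 0.12 or 0.48 mM (drug:DNA 1:8, 1:1 or 4:1), equilibrated on ice 30 min in the dark in 5 mM potassium phosphate pH 5.5, then irradiated 1 h with a medium-pressure Hg lamp (<340 nm filtered); dark set kept as control. Digested overnight with 10× excess enzyme plus DTT; fragments resolved on 1.2% agarose in TBE.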

[8] = test system: L5178Y; assay: Viability of L5178Y cells was evaluated at dose 0.005 mg/mL in dark condition (expt-II); format: functional, Mus musculus
Summary of the method: (§4)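 L5178Y cells were exposed for 20 h at 3 × 10^6 cells/mL. Light arms then received 6.5 min of Hg-lamp irradiation filtered to remove light below 340 nm. Cells were washed twice in Fischer's medium, grown a further 24 h and held at 3 × 10^5 cells/mL. For viability, 200 cells were plated in soft-agar cloning medium in triplicate dishes, and colonies were counted by an automated counter after 10 days.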

[9] = Ability to block cleavage of G/GNCC site in Restriction endonuclease Sau961 with the test compound/DNA ratio 1:8(no. of sites=15); - = no activation; summary of the method: as §3
[10] = test system: L5178Y; assay: Mean value of mutation induction for L5178Y cells was evaluated at dose 0.005 mg/mL in light condition (expt-II); format: functional, Mus musculus; summary of the method: as §1
[11] = test system: L5178Y; assay: Relative toxicity against mammalian L5178Y cells at dose 0.005 mg/mL in light condition (expt-II); format: functional, Mus musculus; summary of the method: as §2
[12] = test system: L5178Y; assay: Mean value of mutation induction for L5178Y cells was evaluated at dose 0.005 mg/mL in dark condition (expt-II); format: functional, Mus musculus
Summary of the method: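 L5178Y cells in suspension culture, gassed with 5% CO2 in air, shaken at 150 rpm, 37 °C. Cells at 3 × 10^6/mL were dosed for 20 h, unirradiated and without activating enzyme, then washed twice in Fop and grown 24 h more. TFT-resistant mutants came from 10^6 cells plated in three dishes of cloning medium with 0.1 mg/mL TFT, colonies counted at 10 days; frequency expressed ×10^6.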

[13] = test system: L5178Y; assay: Induction frequency for L5178Y cells was evaluated at dose 0.005 mg/mL in dark condition (expt-II); format: functional, Mus musculus; summary of the method: as §1
[14] = test system: L5178Y; assay: Relative mutation induction for L5178Y cells was evaluated at dose 0.005 mg/mL in dark condition (expt-II); format: functional, Mus musculus; summary of the method: as §1
[15] = Half-life was evaluated in water in the absence of light; format: ADME
[16] = test system: L5178Y; assay: Viability of L5178Y cells was evaluated at dose 0.005 mg/mL in light condition (expt-II); format: functional, Mus musculus; summary of the method: as §4

half-life [6]: 24 h
inhibition [7]: no activation
inhibition [9]: no activation
half-life [15]: > 336 h
Structure (SMILES): COc1cc(NS(C)(=O)=O)ccc1Nc1c2ccccc2nc2ccccc12 [AMSACRINE]
Induced frequency [1]: 733
Relative toxicity [2]: 62
Relative activity [3]: 10
Mutation frequency [4]: 577 10e6 F
Mutation frequency [5]: 862 10e6 F
Viability [8]: 20
Mean value [10]: 53
Relative toxicity [11]: 62
Mean value [12]: 57.7
Induced frequency [13]: 439
Relative activity [14]: 67
Viability [16]: 12.3
